For data set [1] the following is noted: previously reported in mice ref 53; cited from earlier work.
The test system of data set [2] is MFD-induced hypercholesterolemia. The experiment in a line: MFD-induced mouse model of hypercholesterolemia. It is filed as in vivo, C57BL/6 mice. The following applies: MFD mice. In outline:
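Male C57BL/6 mice (20–24 g) were fed medium-fat diet (12% fat, 0.5% sodium cholate, 1.25% cholesterol) with 3 weeks' induction. Survival, body weight and food intake were logged weekly. Sixteen hours post-dose, retro-orbital serum TC, LDL-C and TG were measured on an automated analyser (one-way ANOVA, mean ± SD).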

Data set [3] concerns the target T1, recombinant HMGCR protein (Homo sapiens, UniProt P04035).
T1 sequence (P04035 426-888 limits assumed): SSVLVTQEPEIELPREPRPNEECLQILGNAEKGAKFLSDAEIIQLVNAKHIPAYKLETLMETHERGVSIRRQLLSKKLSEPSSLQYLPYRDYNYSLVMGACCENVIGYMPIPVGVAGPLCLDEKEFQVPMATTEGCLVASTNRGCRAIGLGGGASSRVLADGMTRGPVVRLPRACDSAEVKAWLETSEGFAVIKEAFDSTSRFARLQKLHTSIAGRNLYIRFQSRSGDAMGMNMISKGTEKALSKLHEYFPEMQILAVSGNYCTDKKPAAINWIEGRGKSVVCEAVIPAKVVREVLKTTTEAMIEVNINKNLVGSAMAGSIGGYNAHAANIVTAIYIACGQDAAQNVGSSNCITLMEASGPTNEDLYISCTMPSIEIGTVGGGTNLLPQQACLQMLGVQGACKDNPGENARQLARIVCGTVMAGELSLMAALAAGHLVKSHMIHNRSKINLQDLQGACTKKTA
The experiment in a line: HMG-CoA reductase activity assay. Format: biochemical.

The target in data set [4] is T2, HMGCR (Mus musculus, UniProt Q01237).
T2 sequence (Q01237 1-887): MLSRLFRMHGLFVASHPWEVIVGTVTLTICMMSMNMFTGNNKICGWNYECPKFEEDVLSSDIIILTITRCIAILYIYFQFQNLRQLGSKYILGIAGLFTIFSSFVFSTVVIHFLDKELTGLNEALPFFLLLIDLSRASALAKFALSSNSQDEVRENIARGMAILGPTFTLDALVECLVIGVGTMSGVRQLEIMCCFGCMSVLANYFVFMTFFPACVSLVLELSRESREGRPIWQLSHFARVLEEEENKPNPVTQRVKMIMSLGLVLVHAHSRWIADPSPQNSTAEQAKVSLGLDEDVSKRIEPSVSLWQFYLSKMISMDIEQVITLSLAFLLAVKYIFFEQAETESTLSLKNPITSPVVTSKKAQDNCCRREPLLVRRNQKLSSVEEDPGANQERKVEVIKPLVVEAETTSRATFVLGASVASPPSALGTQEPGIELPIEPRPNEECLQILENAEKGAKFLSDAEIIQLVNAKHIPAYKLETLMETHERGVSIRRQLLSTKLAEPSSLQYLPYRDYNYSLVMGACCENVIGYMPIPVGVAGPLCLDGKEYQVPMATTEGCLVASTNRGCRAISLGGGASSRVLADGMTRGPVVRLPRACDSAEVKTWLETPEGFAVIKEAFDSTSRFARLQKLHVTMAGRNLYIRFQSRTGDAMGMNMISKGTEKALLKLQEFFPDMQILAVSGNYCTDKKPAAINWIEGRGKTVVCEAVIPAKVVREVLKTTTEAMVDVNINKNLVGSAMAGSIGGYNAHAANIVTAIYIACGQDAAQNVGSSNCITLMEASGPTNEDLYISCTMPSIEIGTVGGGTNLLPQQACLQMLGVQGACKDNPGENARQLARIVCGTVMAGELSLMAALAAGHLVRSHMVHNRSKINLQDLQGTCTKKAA
The experiment in a line: Hepatic HMGCR level by Western blot in MFD-fed mice. Format: in vivo, C57BL/6 mice. The following applies: 20 mg/kg p.o. once daily 5 weeks, 16 h after final gavage. Background: A western blot detects proteins with antibodies after separation by electrophoresis.

A short description of data set [5]: In vitro metabolic stability in mouse liver microsomes. Particulars: for half-life at 1 μmol/L: pH 7.4. Format: in vitro ADME. In outline:
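Mouse liver microsomes (0.5 mg/mL) were incubated with the test compound (1 μmol/L) and an NADPH regeneration system in phosphate buffer (1.0 mmol/L EDTA), pH 7.4. The reaction was started with NADPH and quenched at 5, 15, 30 and 45 min with acetonitrile plus internal standard. Samples were centrifuged, diluted in water and quantified by LC–MS/MS. t1/2 and CLint are means of duplicates.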

The target of data set [6] is T3, HMGCR (Homo sapiens, UniProt P04035).
T3 sequence (P04035 1-888): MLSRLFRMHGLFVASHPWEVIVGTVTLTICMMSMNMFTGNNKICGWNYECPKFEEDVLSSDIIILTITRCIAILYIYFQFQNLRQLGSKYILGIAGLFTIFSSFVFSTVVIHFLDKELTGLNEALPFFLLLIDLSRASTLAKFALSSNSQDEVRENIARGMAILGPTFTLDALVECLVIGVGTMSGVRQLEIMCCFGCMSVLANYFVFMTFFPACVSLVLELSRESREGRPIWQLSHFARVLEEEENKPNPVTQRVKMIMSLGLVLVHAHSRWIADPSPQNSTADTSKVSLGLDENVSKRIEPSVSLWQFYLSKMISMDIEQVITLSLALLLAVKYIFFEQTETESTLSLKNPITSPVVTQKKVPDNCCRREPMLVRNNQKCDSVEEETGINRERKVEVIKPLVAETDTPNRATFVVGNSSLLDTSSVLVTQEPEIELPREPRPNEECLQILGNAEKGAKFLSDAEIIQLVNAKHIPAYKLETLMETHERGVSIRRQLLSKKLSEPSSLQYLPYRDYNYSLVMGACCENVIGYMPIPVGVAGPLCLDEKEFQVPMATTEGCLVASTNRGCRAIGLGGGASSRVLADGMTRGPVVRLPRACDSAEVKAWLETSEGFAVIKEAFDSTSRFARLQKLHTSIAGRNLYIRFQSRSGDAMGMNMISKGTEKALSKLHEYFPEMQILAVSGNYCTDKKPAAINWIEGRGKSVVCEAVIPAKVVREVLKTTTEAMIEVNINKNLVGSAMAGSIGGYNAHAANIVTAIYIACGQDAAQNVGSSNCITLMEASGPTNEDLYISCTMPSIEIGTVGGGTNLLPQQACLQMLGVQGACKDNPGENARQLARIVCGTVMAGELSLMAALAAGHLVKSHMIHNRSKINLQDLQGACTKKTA
The experiment in a line: Western blot of HMGCR level in HepG2 cells. It is filed as cell-based.

Data set [7] in a line: Chemical stability in saline. Format: physicochemical. Particulars: pH 7.4, 37 °C, 24 h.

The structures appear in SMILES notation. Entries after “also recorded” stand apart in the source; their conditions may differ.

A word on the Tmax: it is the time from dosing to the highest level. As usually defined, the IC50 is the concentration at which inhibition is half-maximal. What is called half-life is the time needed for the level to fall by half in the phase considered. Low values mean rapid decline, high ones slow decline. Broadly, the CLint scaled is the capacity of the preparation to metabolise the compound, expressed as a volume cleared per time. A word on the Dmax: it is the largest share of the target that was removed.

With `CC[C@H](C)C(=O)O[C@H]1C[C@@H](C)C=C2C=C[C@H](C)[C@H](CC[C@@H](O)C[C@@H](O)CC(=O)O)[C@H]21` [lovastatin acid], the time of peak concentration (Tmax) in data set [1] is 90 min.

In the case of `Cc1ncsc1-c1ccc(CNC(=O)[C@@H]2C[C@@H](O)CN2C(=O)[C@@H](NC(=O)CCCCCCCCCCNC(=O)O[C@H]2C[C@@H](C)C=C3C=C[C@H](C)[C@H](CC[C@@H]4C[C@@H](O)CC(=O)O4)[C@H]32)C(C)(C)C)cc1` [Compound 21b, (1S,3R,7S,8S,8aR)-8-(2-((2R,4R)-4-Hydroxy-6-oxotetrahydro-2H-pyran-2-yl)ethyl)-3,7-dimethyl-1,2,3,7,8,8a-hexahydronaphthalen-1-yl (11-(((S)-1-((2S,4R)-4-hydroxy-2-((4-(4-methylthiazol-5-yl)benzyl)carbamoyl)pyrrolidin-1-yl)-3,3-dimethyl-1-oxobutan-2-yl)amino)-11-oxoundecyl)carbamate], in data set [2] (20 mg/kg p.o. once daily, 5 weeks), the “Serum total cholesterol (TC), LDL-C and triglyceride (TG)” value was “moderate decrease”. For the same compound, in data set [2] (60 mg/kg p.o. once daily, 5 weeks), the “Serum TC and cholesteryl esters” value is recorded as “significantly reduced to lower levels”. In data set [2] (20 or 60 mg/kg p.o. once daily, 5 weeks), the “Hepatic TC and TG” value was “reduced hepatic TC and TG in a dose-dependent manner”. Further, in data set [2] (oral once a day for 5 weeks), the “Tolerability (body weight and food intake)” value is “well tolerated; also recorded: no apparent change of body weight and food intake”. In data set [2] (p.o. once daily, 5 weeks), the “Steatosis and lipid deposition in liver sections (H&E, oil red O)” value was “ameliorated MFD-induced steatosis and lipid deposition”. The IC50 in data set [3] amounted to 1.32 µM. Further, the “Hepatic HMGCR level” value at HMGCR [4] is reported as “robust HMGCR degradation”. This compound gave a half-life at 1 μmol/L in data set [5] (mouse, liver microsomes) of 4.18 min. In data set [5] (mouse, liver microsomes, pH 7.4, CLint (mL/min/kg), mouse liver microsomes, mean of duplicate), the CLint scaled at 1 μmol/L turned out to be 416 mL/min/kg. Moreover, the maximal degradation (Dmax) at 1 µM at HMGCR [6] (HepG2, read-out: maximum degradation (Dmax)) worked out at 56%.

As to `C[C@H]1C=C2C=C[C@H](C)[C@H](CC[C@@H]3C[C@@H](O)CC(=O)O3)[C@H]2[C@@H](OC(=O)NCCCOCCOCCOCCCNc2cccc3c2C(=O)N(C2CCC(=O)NC2=O)C3=O)C1` (stereo partly drawn) [Compound 16a, (1S,3R,7S,8S,8aR)-8-(2-((2R,4R)-4-Hydroxy-6-oxotetrahydro-2H-pyran-2-yl)ethyl)-3,7-dimethyl-1,2,3,7,8,8a-hexahydronaphthalen-1-yl (3-(2-(2-(3-((2-(2,6-dioxopiperidin-3-yl)-1,3-dioxoisoindolin-4-yl)amino)propoxy)ethoxy)ethoxy)propyl)carbamate], the IC50 in data set [3] came to 1.25 µM.

As to `C[C@H]1C=C2C=C[C@H](C)[C@H](CC[C@@H]3C[C@@H](O)CC(=O)O3)[C@H]2[C@@H](OC(=O)NCCCNc2cccc3c2C(=O)N(C2CCC(=O)NC2=O)C3=O)C1` (stereo partly drawn) [Compound 16c, (1S,3R,7S,8S,8aR)-8-(2-((2R,4R)-4-Hydroxy-6-oxotetrahydro-2H-pyran-2-yl)ethyl)-3,7-dimethyl-1,2,3,7,8,8a-hexahydronaphthalen-1-yl (3-((2-(2,6-dioxopiperidin-3-yl)-1,3-dioxoisoindolin-4-yl)amino)propyl)carbamate], in data set [3], the IC50 is 2.49 µM.

Regarding `C[C@H]1C=C2C=C[C@H](C)[C@H](CC[C@@H]3C[C@@H](O)CC(=O)O3)[C@H]2[C@@H](OC(=O)NCCOCCOCCNc2cccc3c2C(=O)N(C2CCC(=O)NC2=O)C3=O)C1` (stereo partly drawn) [Compound 16b, (1S,3R,7S,8S,8aR)-8-(2-((2R,4R)-4-Hydroxy-6-oxotetrahydro-2H-pyran-2-yl)ethyl)-3,7-dimethyl-1,2,3,7,8,8a-hexahydronaphthalen-1-yl (2-(2-(2-((2-(2,6-dioxopiperidin-3-yl)-1,3-dioxoisoindolin-4-yl)amino)ethoxy)ethoxy)ethyl)carbamate], the IC50 in data set [3] was 1.88 µM. The “Chemical stability (decomposition)” value in data set [7] is “over half decomposition”.

As to `CC[C@H](C)C(=O)O[C@H]1C[C@@H](C)C=C2C=C[C@H](C)[C@H](CC[C@@H]3C[C@@H](O)CC(=O)O3)[C@H]21` [Lovastatin, lovastatin, reference compound], in data set [1], the Tmax was 120 min. Further, the “Hepatic HMGCR level” value at HMGCR [4] was “retained high HMGCR level”. In data set [5] (mouse liver microsomes, mean of duplicate), the “CLint” value amounted to 7516 mL/min/kg. This compound registered a half-life at 1 μmol/L in data set [5] (mouse, liver microsomes) of 0.73 min. The “Effect on HMGCR expression” value at HMGCR [6] (HepG2 cells, range of concentrations (0.1, 1, 3, 10 μmol/L), 16 h) was “remarkably upregulated HMGCR in a dose-dependent manner”.

Consider `Cc1ncsc1-c1ccc(CNC(=O)[C@@H]2C[C@@H](O)CN2C(=O)[C@@H](NC(=O)CCCCCCCNC(=O)O[C@H]2C[C@@H](C)C=C3C=C[C@H](C)[C@H](CC[C@@H]4C[C@@H](O)CC(=O)O4)[C@H]32)C(C)(C)C)cc1` [Compound 21a, (1S,3R,7S,8S,8aR)-8-(2-((2R,4R)-4-Hydroxy-6-oxotetrahydro-2H-pyran-2-yl)ethyl)-3,7-dimethyl-1,2,3,7,8,8a-hexahydronaphthalen-1-yl (8-(((S)-1-((2S,4R)-4-hydroxy-2-((4-(4-methylthiazol-5-yl)benzyl)carbamoyl)pyrrolidin-1-yl)-3,3-dimethyl-1-oxobutan-2-yl)amino)-8-oxooctyl)carbamate], for which the IC50 in data set [3] came out at 1.56 µM.

The record behind these values is article PMC8148065 (Acta Pharmaceutica Sinica. B, 2020).
